Sampled rows, rich in hits. Any-hit rate of the full collection: about 2.3%.
HGIII-sPLA2 inh – Inhibits HGIII-sPLA2 liposome hydrolysis, primary screen; Q9NZ20; QFRET BODIPY PC-A2 liposome hydrolysis, fluorescence; inhibition, % at 12.2 µM; hit rate 0.56% among 370,000; AID 743126;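 active = inhibition above mean plus 3 SD of compounds lying within the high and low control bounds, cut at about 19% in these data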;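 also: 0% = median of test compound wells and 100% = no enzyme DMSO wells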
Target sequence (Q9NZ20 whole entry, looked up): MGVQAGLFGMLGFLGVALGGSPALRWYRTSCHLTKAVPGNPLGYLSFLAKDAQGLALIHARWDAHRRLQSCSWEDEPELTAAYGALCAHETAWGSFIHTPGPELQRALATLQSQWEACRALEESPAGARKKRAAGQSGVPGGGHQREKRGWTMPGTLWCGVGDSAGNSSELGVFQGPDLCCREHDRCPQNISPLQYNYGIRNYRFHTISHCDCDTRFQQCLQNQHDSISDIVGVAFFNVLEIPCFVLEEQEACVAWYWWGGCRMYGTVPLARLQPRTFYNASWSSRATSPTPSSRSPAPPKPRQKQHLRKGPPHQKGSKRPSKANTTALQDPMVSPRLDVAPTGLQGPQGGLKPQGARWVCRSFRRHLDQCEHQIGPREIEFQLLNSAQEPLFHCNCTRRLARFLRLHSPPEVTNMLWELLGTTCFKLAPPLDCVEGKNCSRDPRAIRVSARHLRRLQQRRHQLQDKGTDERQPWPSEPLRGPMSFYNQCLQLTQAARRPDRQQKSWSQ
ASAP1 inh – inhibitors of human ASAP1 ArfGAP activity; Q9ULH1; ASAP1-stimulated ARF1 GTP hydrolysis, GDP FP detection; inhibition, % at 16.5 µM; hit rate 0.19% among 360,000; in the data active = inhibition above about 25%;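 also: 0% = vehicle with enzyme and substrate and 100% = no enzyme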
SKKanGAS inh – SKKanGAS growth inhibition; inhibition, % at 7.5 µM; hit rate 1.3% among 300,000; S. pyogenes SKKanGAS, kanamycin growth, BacTiter-Glo, 6 h;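 active = mean replicate score, as percent of positive control median, at least 50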;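 also: strain carries kanamycin resistance gene driven by streptokinase promoter and grows in 40 µg/ml kanamycin; loss of luminescence reflects streptokinase promoter inhibition or plain growth inhibition; 0% = median of DMSO wells and 100% = positive control at its reference dose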
ARFGAP1 inhibitor – rat ARFGAP1 inhibition; AID 651572; inhibition, % at 16.5 µM; Arfgap1-stimulated ARF1 GTP hydrolysis, GDP FP detection; hit rate 0.26% among 360,000;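 active = inhibition above a per-plate limit, mean inhibition of low control wells plus 3 SD, cut at about 25% in these data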;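 also: 0% = DMSO wells with enzyme and 100% = wells lacking Arfgap1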
Target sequence (Q62848 1-136 limits assumed): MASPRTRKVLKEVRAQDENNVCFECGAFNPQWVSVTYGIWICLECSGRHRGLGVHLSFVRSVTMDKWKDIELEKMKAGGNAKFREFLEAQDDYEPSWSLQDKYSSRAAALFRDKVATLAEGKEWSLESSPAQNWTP
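System: truncated rat Arfgap1 GAP domain / Benchmarks: high control wells lacking Arfgap1, low control full reaction with DMSO / Times: compound-enzyme preincubation 20 min, reaction 120 min, detection 60 min, 25 °C / Repeats: one replicate per compound / Also added: human ARF1(Δ1-17)-GTP substrate / Measured by: Tracer-displacement fluorescence polarization with EDTA stop, 620/688 nm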
Calb FLC – affects C. albicans growth with fluconazole | growth inhibition, % (no concentration beside the values) | hit rate 0.57% among 300,000 | C. albicans CaCi-2 + fluconazole, Alamar Blue growth, 48 h;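 active = growth inhibition above about 58% in most replicates, limit read from the data, passing the limit was not always enough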;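 also: all wells also contain fluconazole at 8 µg/ml as a sub-toxic cotreatment; 0% = median of DMSO wells and 100% = median of geldanamycin control wells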
The depositor's hits bear a star; ? = inconclusive; / = no result given.

SMILES | HGIII-sPLA2 inh | ASAP1 inh | SKKanGAS inh | ARFGAP1 inhibitor | Calb FLC
CCc1c(C(=O)NNC(=S)NCc2ccccc2)csc1C | 19 | -3 | 5 | -4 | -2
O=C1C=CC(=O)N1c1ccc(O)cc1 | 8 | -8 | -14 | 11 | -6
Cc1ccc(OCC(=O)Nc2nc(-c3ccccn3)cs2)c(C)c1 | 8 | 3 | 97* | 3 | -8
O=C(NCc1ccc(Cl)cc1)c1n[nH]c([N+](=O)[O-])c1Cl | -13 | 24 | 31 | 6 | 97*
COc1ccccc1CN1C(=O)CNC1=S | / | / | 0 | / | 0
CC(=O)N1CCN(c2ccc(NC(=O)c3ccc(C(C)(C)C)cc3)cc2)CC1 | 6 | -1 | 4 | -4 | 109*
Cc1ccc(C(=O)OC2OC(=O)C(Cl)=C2N2CCOCC2)cc1 (stereo unspecified) | -1 | 2 | 75* | -8 | 15
CC1CCC2(CC1)CCC2NCc1ccc(Cl)cc1 (stereo unspecified) | 1 | / | / | / | /
COC(=O)[C@]12C[C@H](CC(=O)N3CCN(C(=O)C4CC4)CC3)C(=O)N(Cc3ccco3)C1=C[C@H](C(C)(C)C)O[C@@H]2C | 17 | / | / | / | /
O=C(CN1C(=O)S/C(=C\c2ccc(Cl)cc2)C1=O)NC1C=CS(=O)(=O)C1 (stereo unspecified) | 3 | 5 | 5 | -11 | -9
COCCn1c(-c2cc(OC)c(OC)c(OC)c2)nc2oc3cc(OC)ccc3c(=O)c2c1=O | / | / | 55* | / | -1
Cc1ccc(-c2nnc(NC(=O)CCS(=O)(=O)c3ccccc3)o2)c(C)c1 | 11 | 1 | 2 | 9 | 0
Cc1ccc(C)c(-c2nnc(NC(=O)c3ccc([N+](=O)[O-])o3)o2)c1 | 0 | -4 | 80* | -6 | 9
O=C(N1CCOCC1)C12CC3CC(C1)CC(C(=O)N1CCOCC1)(C3)C2 | 5 | -3 | 10 | -7 | -4
CC(C)[C@H](NC(=O)[C@H](Cc1ccccc1)NC(=O)OC(C)(C)C)C(=O)N1CCC2CCN(S(=O)(=O)c3ccccc3)CC21 (stereo partly specified) | -4 | / | / | / | /
COc1ccccc1NC(=O)c1ccc(NC(=O)c2cc3c(s2)CCC3)cc1 | -2 | 3 | 73* | -13 | 7
CCCCNC(=S)NNC(=O)CCn1cc(C)cn1 | 12 | -5 | -11 | -1 | -7
Oc1ccccc1/C=N/Nc1nc2ccccc2o1 | 6 | 3 | 106* | -6 | 8
O=C(NC(=S)N1CCN(c2nc(-c3ccccc3)cs2)CC1)c1cccnc1 | 8 | 0 | 79* | 1 | -13
COc1cc(/C=N/NC(=O)c2cncc(Br)c2)cc([N+](=O)[O-])c1O | 10 | -8 | 108* | -13 | 35
CC(C)c1ccc(OCC(=O)Nc2cccc(C(=O)Nc3ccccc3C(=O)O)c2)cc1 | -61 | 16 | 34 | 1 | 76*
CCOc1ccc(NC(=O)CN(C)C(=O)C2CC(=O)N(c3ccc4c(c3)OCCO4)C2)cc1OCC (stereo unspecified) | 6 | 1 | 52* | -1 | 10
CCOc1ccc(/C=C2/Sc3ccc(C(=O)N4CCN(C(=O)c5ccco5)CC4)cc3N(C)C2=O)cc1OC | / | / | 67* | / | -2
COc1cc(/C=C2\C(=O)NN(c3ccccc3)C2=O)cc([N+](=O)[O-])c1O | -4 | -2 | 3 | -14 | 109*
O=C(CCC(=O)Nc1ccc(Cl)cc1Cl)N/N=C/c1ccc([N+](=O)[O-])o1 | -8 | 5 | 17 | 5 | 101*
SMILES | HGIII-sPLA2 inh | ASAP1 inh | SKKanGAS inh | ARFGAP1 inhibitor | Calb FLC
COc1ccc(S(=O)(=O)NCC2CCCN(Cc3ccc(OC)cc3F)C2)cc1 (stereo unspecified) | -28 | 3 | 82* | 9 | -4
COc1ccc(C(CC(=O)N2CCCC(C)C2)c2c(OC)cc(OC)c3c(-c4ccccc4)cc(=O)oc23)cc1 (stereo unspecified) | -5 | -4 | 67* | 1 | 9
Cc1ccc(CC(=O)Nc2ncc([N+](=O)[O-])s2)cc1 | -8 | 22 | -6 | 10 | 82*
COC(=O)[C@@]12C[C@@H](CC(=O)NCC3CCCCC3)C(=O)N(Cc3ccc4c(c3)OCO4)C1=CCC(C)(C)C2 | -14 | -2 | / | 10 | /
CCN(CC)C(=O)CC[C@@H]1CC[C@]2(CCCN(C(=O)c3ccco3)C2)O1 | 4 | / | / | / | /
CC(C)CCN1C(=O)c2ccc(C(=O)Nc3cc(C(=O)O)cc(C(=O)O)c3)cc2C1=O | 2 | -6 | -1 | -1 | -5
CCCCN(C(=O)/C=C/c1ccco1)c1c(N)n(Cc2ccccc2)c(=O)[nH]c1=O | -5 | 2 | / | 4 | 113*
Cc1nc(C)c(C(=O)N/N=C/c2cc(Br)ccc2O)s1 | 8 | -3 | 91* | -13 | 89*
CC(=NNC(=O)CSc1nnc(-c2ccccc2)n1-c1ccccc1)c1ccc2ccccc2c1 | -6 | / | / | / | /
CCOC(=O)c1cccc(NC(=O)CN(C)S(=O)(=O)c2ccc(F)cc2)c1 | -10 | / | / | / | /
Nc1ccc(N=Nc2ccc(N)cc2)cc1 | 10 | 8 | -5 | 5 | -11
Cc1onc(-c2ccccc2)c1C(=O)NNC(=S)NC(=O)/C=C/c1cccs1 | 7 | -4 | 95* | 1 | -10
N#Cc1c(-c2ccc(Cl)cc2)cc(-c2ccccc2)nc1SCC(=O)O | -31 | -13 | 29 | -13 | 88*
CCc1nn(CCCC(=O)NCc2ccccc2Br)c(=O)c2cc3occc3n12 | -9 | -7 | 59* | 2 | -4
O=C1C2C(c3ccccc3)=NN(c3ccccc3)C2C(=O)N1c1ccccc1 (stereo unspecified) | 0 | -5 | 107* | -6 | -2
CC(=O)OCC1=C(C(=O)O)N2C(=O)C(NC(=O)C(C)Cn3nc(C)c(Cl)c3C)C2SC1 (stereo unspecified) | -6 | 3 | 101* | -14 | 12
CSCc1nnc(NC(=O)c2ccc(S(=O)(=O)N(CC(C)C)CC(C)C)cc2)o1 | / | / | 80* | / | -31
CC(=O)c1cccc(Nc2cc(C)nc3ccc(C)cc23)c1 | 1 | -4 | -3 | -6 | -4
O=c1[nH]cc(S(=O)(=O)N2CCN(c3ccccc3F)CC2)c(=O)[nH]1 | 0 | 0 | / | 10 | /
CCc1ccc(C2CC3C(CN2S(=O)(=O)c2ccc(C)cc2)[C@@H](O)C[C@@H](c2ccc(CC)cc2)N3S(=O)(=O)c2ccc(C)cc2)cc1 (stereo partly specified) | -4 | -6 | / | 5 | /
C=C(C)COc1ccc(-c2[nH]ncc2Oc2ccc(OC)cc2)c(O)c1 | -58 | -1 | 56* | 12 | -1
CCOC(=O)N1CCN(C(=O)c2ccc3c(c2)N(C)C(=O)/C(=C\c2ccc(OCC)c(OC)c2)S3)CC1 | -22 | -19 | 108* | -3 | -4
CC1=NNC(=O)/C1=C\c1cn(-c2ccccc2)nc1-c1ccc(Cl)cc1 | -3 | 7 | 66* | -2 | 1
COc1ccc(CN2C/C(=C/c3ccccc3)N3C(=O)C[C@@H](c4ccc5ccccc5c4)N=C23)c(OC)c1 | -6 | / | / | / | /
O=C(C[n+]1cc(-c2ccccc2)n2c1CCCCC2)c1ccc(Cl)cc1 | -49 | 5 | -10 | -2 | ?
c1ccc(CC2CCN(c3ncnc4sccc34)CC2)cc1 | -3 | -4 | 28 | 16 | 97*
Cc1nn(-c2nc3ccccc3[nH]2)c(N)c1-c1ccccc1 | 11 | -1 | 87* | 3 | 1
CCc1cc2c(COC(=O)c3cccc(NS(C)(=O)=O)c3)cc(=O)oc2cc1O | -25 | 9 | 50* | 11 | -7

High-throughput results deposited in PubChem BioAssay by several laboratories.
